These results are taken from ChEMBL document CHEMBL1155985, “Water-soluble phosphate prodrugs of pleuromutilin analogues with potent in vivo antibacterial activity against Gram-positive pathogens” (Bioorg Med Chem Lett, 2009).

Converted amounts (≈) assume the structure as drawn.

The term solubility denotes the dissolved amount per volume that the medium holds. High values mean a readily soluble substance, low ones a poorly soluble substance. Usually ED50 stands for the midpoint of the dose-response relation. One may read the Cmax as the highest concentration seen after dosing. What is called AUC is the area under the concentration-time curve, a measure of exposure. In general, LD50 refers to the dose at which mortality reaches 50%. Read a low LD50 as greater toxicity. What is called Tmax is the time from dosing to the highest level. Broadly, the MIC is the lowest concentration found to suppress growth.

Data set [1] can be described thus: Stability in buffer at pH 7.4 assessed as remaining compound at 10 mg/ml after 14 days. It counts as physicochemical. The settings on record: read-out: Activity. In a few lines: (§1)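 Compounds at 10 mg/mL in pH 7.4 buffer were kept at room temperature. Percent parent remaining was measured by UV/HPLC at 8 h and at 14 days.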
A short description of data set [2]: Stability in buffer at pH 7.4 assessed as remaining compound at 10 mg/ml after 8 hrs. It counts as physicochemical. As to conditions: read-out: Activity. Summed up: as §1
A short description of data set [3]: Aqueous solubility of the compound. It counts as physicochemical.
In data set [4] the test system is Staphylococcus aureus. The data set can be described thus: Antibacterial activity against methicillin-susceptible Staphylococcus aureus 232-51 infected in mouse dosed 1 hr and 4 hr after infection, iv. Type of data set: functional. As to conditions: 232-51, iv. In a few lines: (§2)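 Lethal systemic S. aureus infection in mice, inoculated intraperitoneally; test agent given iv twice, at 1 h and 4 h post-infection. ED50 taken as the dose giving 50% mouse survival, reported with 95% confidence ranges.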

For data set [5], the system named is Staphylococcus aureus. The data set can be described thus: Antibacterial activity against methicillin-resistant Staphylococcus aureus 236-29 infected in mouse dosed 1 hr and 4 hr after infection, iv. It counts as functional. As to conditions: 236-29, iv. In a few lines: as §2
Data set [6] concerns Rattus norvegicus. As to the kind of experiment: Cmax in Sprague-Dawley rat assessed as parent drug level at 100 mg/kg, iv. Type of data set: ADME, organism-based. Set-up: dose 100 mg/kg, route intravenous. As to conditions: in vivo. In a few lines: (§3)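 Male Sprague-Dawley rats (n = 3) were dosed iv with the phosphate prodrug at 10, 30 or 100 mg/kg. Plasma levels of the parent drug were measured over time. Tmax, Cmax, AUC and elimination half-life were then derived from these levels.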

Data set [7] relates to Rattus norvegicus. As to the kind of experiment: Cmax in Sprague-Dawley rat assessed as parent drug level at 10 mg/kg, iv. Type of data set: ADME, organism-based. Set-up: dose 10 mg/kg, route intravenous. As to conditions: in vivo. Summed up:
as §3

The test system of data set [8] is Rattus norvegicus. The data set can be described thus: AUC (0 to infinity) in Sprague-Dawley rat assessed as parent drug level at 30 mg/kg, iv. As to conditions: in vivo. Type of data set: ADME, organism-based, Plasma. Set-up: time infinity, dose 30 mg/kg, route intravenous. Summed up: as §3
The test system of data set [9] is Rattus norvegicus. The data set can be described thus: Half life in Sprague-Dawley rat assessed as parent drug level at 100 mg/kg, iv. Type of data set: ADME, organism-based. Also on record: dose 100 mg/kg, route intravenous. As to conditions: in vivo. Summed up:
as §3

Data set [10] is described as follows: Toxicity against iv dosed ICR mouse. Type of data set: organism-based. The settings on record: in vivo. In a few lines: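 Acute toxicity after iv administration in SPF-level ICR mice (n = 50); LD50 determined.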
Data set [11] relates to Rattus norvegicus. As to the kind of experiment: Half life in Sprague-Dawley rat assessed as parent drug level at 30 mg/kg, iv. Type of data set: ADME, organism-based. Set-up: dose 30 mg/kg, route intravenous. The settings on record: in vivo. Summed up:
as §3

The subject of data set [12] is Rattus norvegicus. As to the kind of experiment: Tmax in Sprague-Dawley rat assessed as parent drug level at 100 mg/kg, iv. Type of data set: ADME, organism-based. Set-up: dose 100 mg/kg, route intravenous. The settings on record: in vivo. Summed up: as §3
Data set [13] relates to Rattus norvegicus. The data set can be described thus: Tmax in Sprague-Dawley rat assessed as parent drug level at 30 mg/kg, iv. It counts as ADME, organism-based. Set-up: dose 30 mg/kg, route intravenous. The settings on record: in vivo. In a few lines: as §3
Data set [14] concerns Rattus norvegicus. As to the kind of experiment: Half life in Sprague-Dawley rat assessed as parent drug level at 10 mg/kg, iv. It counts as ADME, organism-based. The settings on record: in vivo. Set-up: dose 10 mg/kg, route intravenous. Summed up: as §3
Data set [15] relates to Rattus norvegicus. As to the kind of experiment: Cmax in Sprague-Dawley rat assessed as parent drug level at 30 mg/kg, iv. It counts as ADME, organism-based. As to conditions: in vivo. Set-up: dose 30 mg/kg, route intravenous. Summed up:
as §3

The subject of data set [16] is Rattus norvegicus. As to the kind of experiment: AUC (0 to infinity) in Sprague-Dawley rat assessed as parent drug level at 100 mg/kg, iv. Type of data set: ADME, organism-based, Plasma. Also on record: dose 100 mg/kg, route intravenous, time infinity. As to conditions: in vivo. In a few lines: as §3
Data set [17] deals with Rattus norvegicus. The data set can be described thus: Tmax in Sprague-Dawley rat assessed as parent drug level at 10 mg/kg, iv. Type of data set: ADME, organism-based. Set-up: dose 10 mg/kg, route intravenous. As to conditions: in vivo. In a few lines:
as §3

Data set [18] concerns Rattus norvegicus. The data set can be described thus: AUC (0 to infinity) in Sprague-Dawley rat assessed as parent drug level at 10 mg/kg, iv. It counts as ADME, organism-based, Plasma. Also on record: dose 10 mg/kg, route intravenous, time infinity. As to conditions: in vivo. In a few lines: as §3
Data set [19] deals with Staphylococcus aureus. As to the kind of experiment: Antibacterial activity against methicillin-resistant Staphylococcus aureus by agar dilution method. It counts as functional. Summed up:
(§4)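 MICs by agar dilution following NCCLS guidance against resistant and susceptible Gram-positive strains; retapamulin and linezolid run as positive controls.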

The subject of data set [20] is Staphylococcus epidermidis. The data set can be described thus: Antibacterial activity against methicillin-susceptible Staphylococcus epidermidis by agar dilution method. It counts as functional. In a few lines: as §4
(In general: Agar dilution tests growth on a series of plates holding different concentrations.)

The subject of data set [21] is Staphylococcus epidermidis. As to the kind of experiment: Antibacterial activity against methicillin-resistant Staphylococcus epidermidis by agar dilution method. Type of data set: functional. Summed up:
as §4

The test system of data set [22] is Staphylococcus aureus. The data set can be described thus: Antibacterial activity against methicillin-susceptible Staphylococcus aureus by agar dilution method. Type of data set: functional. In a few lines: as §4
The subject of data set [23] is Streptococcus pneumoniae. The data set can be described thus: Antibacterial activity against Streptococcus pneumoniae by agar dilution method. Type of data set: functional. Summed up:
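MIC was measured by agar dilution following NCCLS guidelines, with retapamulin and linezolid as positive controls.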

The mark [24] stands for this setting: Staphylococcus aureus, read-out: MIC.

Consider `CC[C@]1(C)C[C@@H](OC(=O)NC(=O)c2ccc(O)cc2)[C@]2(C)[C@H](C)CC[C@]3(CCC(=O)[C@@H]32)[C@@H](C)[C@@H]1OP(=O)([O-])[O-].[Na+].[Na+]`, for which, in [1], the remaining at 336 h, 10 mg/ml worked out at 99.5%. In addition, in data set [2], the remaining at 8 h, 10 mg/ml was found to be 100%. The molecule further yielded a solubility in data set [3] of 52.3 mg/mL.
With `CN[C@H](CC(C)C)C(=O)N[C@H]1C(=O)N[C@@H](CC(N)=O)C(=O)N[C@H]2C(=O)N[C@H]3C(=O)N[C@H](C(=O)N[C@H](C(=O)O)c4cc(O)cc(O)c4-c4cc3ccc4O)[C@H](O)c3ccc(c(Cl)c3)Oc3cc2cc(c3O[C@@H]2O[C@H](CO)[C@@H](O)[C@H](O)[C@H]2O[C@H]2C[C@](C)(N)[C@H](O)[C@H](C)O2)Oc2ccc(cc2Cl)[C@H]1O` [VANCOMYCIN], the values for the ED50 in data set [4] and in data set [5] were 13.5 mg/kg and 15.8 mg/kg, respectively.
In the case of `C=C[C@]1(C)C[C@@H](OC(=O)NC(=O)c2ccc(OC)cc2)[C@]2(C)[C@H](C)CC[C@]3(CCC(=O)[C@@H]32)[C@@H](C)[C@@H]1OP(=O)([O-])[O-].[Na+].[Na+]`, the remaining at 336 h, 10 mg/ml in data set [1] amounted to 99.8%. Besides, the remaining at 8 h, 10 mg/ml in data set [2] came out at 100%. The concentration in solution in data set [3] (solubility) was 57.6 mg/mL.
On to `CC[C@]1(C)C[C@@H](OC(=O)NC(=O)c2ccc(OP(=O)([O-])[O-])cc2)[C@]2(C)[C@H](C)CC[C@]3(CCC(=O)[C@@H]32)[C@@H](C)[C@@H]1O.[Na+].[Na+]`, for which the figures for the Cmax in data set [6], in [7] and in data set [15] were 67500 ng/mL, 3390 ng/mL and 11300 ng/mL, respectively. Moreover, the AUC in data set [8] was 5040 ng·h/mL; in data set [16], 32600 ng·h/mL; in data set [18], 1290 ng·h/mL. Also, the t1/2 stood at 37.8 min in data set [9], 45 min in [11] and 30.6 min in data set [14]. Further, the remaining at 336 h, 10 mg/ml in [1] was 99.6%. Further, the ED50 in data set [4] worked out at 17.4 mg/kg; in data set [5], 20.9 mg/kg. Further, the median lethal dose (LD50) in data set [10] came to 1010 mg/kg. Moreover, the time to peak (Tmax) in data set [12], in data set [13] and in data set [17] was 4.98 min throughout. Moreover, the remaining at 8 h, 10 mg/ml in data set [2] came out at 100%. The same molecule yielded a solubility in [3] of 96.8 mg/mL.
Turning to `CC(=O)NC[C@H]1CN(c2ccc(N3CCOCC3)c(F)c2)C(=O)O1` [LINEZOLID], the MIC in data set [19] is 1 µg/mL (≈ 2.96 µM); in data set [20] it was 0.5 µg/mL (≈ 1.48 µM); in data set [21] it was 1 µg/mL (≈ 2.96 µM); in [22], 0.5 µg/mL (≈ 1.48 µM).
Regarding `C=C[C@]1(C)C[C@@H](OC(=O)CS[C@@H]2C[C@H]3CC[C@@H](C2)N3C)[C@]2(C)[C@H](C)CC[C@]3(CCC(=O)[C@H]32)[C@@H](C)[C@@H]1O` [RETAPAMULIN], the MIC in data set [23], in data set [19], in data set [20], in [21] and in [22] (setting [24]) was 0.031 µg/mL (≈ 0.0599 µM) in each case.
As to `C=C[C@]1(C)C[C@@H](OC(=O)NC(=O)c2ccc(OC)cc2)[C@]2(C)[C@H](C)CC[C@]3(CCC(=O)[C@@H]32)[C@@H](C)[C@@H]1O`, the MIC in data set [23] turned out to be 0.125 µg/mL (≈ 0.251 µM); in data set [19], 0.0625 µg/mL (≈ 0.126 µM); in [20] it was 0.0625 µg/mL (≈ 0.126 µM); in data set [21], 0.0625 µg/mL (≈ 0.126 µM); in data set [22] (setting [24]), 0.0625 µg/mL (≈ 0.126 µM).
Take `C=C[C@]1(C)C[C@@H](OC(=O)NC(=O)c2ccc(O)cc2)[C@]2(C)[C@H](C)CC[C@]3(CCC(=O)[C@@H]32)[C@@H](C)[C@@H]1O`: the MIC worked out at 0.25 µg/mL (≈ 0.517 µM) in [23]; 0.125 µg/mL (≈ 0.258 µM) in data set [19]; 0.0625 µg/mL (≈ 0.129 µM) in data set [20]; 0.125 µg/mL (≈ 0.258 µM) in data set [21]; 0.125 µg/mL (≈ 0.258 µM) in data set [22] (setting [24]).
